Legend:
Assay type in all cases: functional
[1] = Cytotoxicity against human melanoma cells after 48 hrs by sulforhodamine B assay; settings: Melanoma cell
In short: (§1)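 NCI five-dose screen: about 60 human tumour lines grouped into nine subpanels were plated and incubated 24 h before dosing. Compounds went in as DMSO stock and were diluted in medium to five final concentrations (0.01–100 µM). Exposure was 48 h continuous at 37 °C, 5% CO₂, followed by TCA fixation and SRB staining read at 515 nm. Per-line GI₅₀, TGI and LC₅₀ came from log concentration–% growth curves, averaged per subpanel as MG-MID.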

SK-MEL-28 = test: Growth inhibition of human SK-MEL-28 cells after 48 hrs by sulforhodamine B assay; settings: SK-MEL-28, 48 h
In short: (§2)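 Adherent lines plated and held 24 h at 37 °C, 5% CO2, 100% humidity; time-zero plates TCA-fixed at drug addition. Drugs from DMSO stocks were made into five concentrations by 10-fold or half-log serial dilution and applied for 48 h continuous exposure. Cells were fixed with cold TCA (10% final) for 60 min at 4 °C, then stained with 0.4% SRB in 1% acetic acid for 10 min. Dye was solubilized in 10 mM Tris base and read at 515 nm. GI50 was taken from log concentration–growth curves.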

SK-MEL-5 = test: Growth inhibition of human SK-MEL-5 cells after 48 hrs by sulforhodamine B assay; settings: SK-MEL-5, 48 h; in short: as §2
HOP-92 = test: Growth inhibition of human HOP92 cells after 48 hrs by sulforhodamine B assay; settings: HOP-92, 48 h
In short: (§3)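 NCI 60-line panel, five concentrations (0.01–100 µM) from DMSO stock diluted in medium with gentamicin. Cells were plated 24 h before dosing, with time-zero plates fixed at drug addition, then exposed 48 h at 37 °C, 5% CO₂. Adherent cells were fixed with cold TCA (10% final) and suspension cells with 16% TCA. Staining used 0.4% SRB, solubilised in 10 mM Tris and read at 515 nm. GI₅₀ was taken from log concentration–% growth curves.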

A549 = test: Growth inhibition of human A549 cells after 48 hrs by sulforhodamine B assay; settings: A549, 48 h; in short: as §3
OVCAR-5 = test: Growth inhibition of human OVCAR5 cells after 48 hrs by sulforhodamine B assay; settings: OVCAR-5, 48 h; in short: as §3
HOP-62 = test: Growth inhibition of human HOP62 cells after 48 hrs by sulforhodamine B assay; settings: HOP-62, 48 h; in short: as §3
[2] = Cytotoxicity against human prostate cancer cells after 48 hrs by sulforhodamine B assay; settings: Cancer cell lines; in short: as §1
A498 = test: Growth inhibition of human A498 cells after 48 hrs by sulforhodamine B assay; settings: A498, 48 h; in short: as §3
SN12C = test: Growth inhibition of human SN12C cells after 48 hrs by sulforhodamine B assay; in short: as §2
[3] = Cytotoxicity against human CNS cancer cells after 48 hrs by sulforhodamine B assay; settings: Cancer cell lines; in short: as §1
BT-549 = test: Growth inhibition of human BT549 cells after 48 hrs by sulforhodamine B assay; settings: BT-549, 48 h; in short: as §3
[4] = Growth inhibition of human NCI-H322 cells after 48 hrs by sulforhodamine B assay; settings: NCI-H322, 48 h; in short: as §3
[5] = Cytotoxicity against human ovarian cancer cells after 48 hrs by sulforhodamine B assay; settings: Cancer cell lines; in short: as §1
KM12 = test: Growth inhibition of human KM12 cells after 48 hrs by sulforhodamine B assay; settings: KM12, 48 h; in short: as §3
MCF7 = test: Growth inhibition of human MCF7 cells after 48 hrs by sulforhodamine B assay; settings: MCF7, 48 h; in short: as §3
U-251 = test: Growth inhibition of human U251 cells after 48 hrs by sulforhodamine B assay; settings: U-251, 48 h; in short: as §2
MDA-MB-468 = test: Growth inhibition of human MDA-MB-468 cells after 48 hrs by sulforhodamine B assay; settings: MDA-MB-468, 48 h; in short: as §3
HCC 2998 = test: Growth inhibition of human HCC2998 cells after 48 hrs by sulforhodamine B assay; settings: HCC 2998, 48 h; in short: as §3
[6] = Cytotoxicity against human renal cancer cells after 48 hrs by sulforhodamine B assay; settings: Cancer cell lines; in short: as §1
ACHN = test: Growth inhibition of human ACHN cells after 48 hrs by sulforhodamine B assay; in short: as §3
NCI-H23 = test: Growth inhibition of human NCI-H23 cells after 48 hrs by sulforhodamine B assay; settings: NCI-H23, 48 h; in short: as §3
RXF 393 = test: Growth inhibition of human […] cells after 48 hrs by sulforhodamine B assay; settings: RXF 393, 48 h; in short: as §3
SF-539 = test: Growth inhibition of human SF539 cells after 48 hrs by sulforhodamine B assay; settings: SF-539, 48 h; in short: as §2
SF-295 = test: Growth inhibition of human SF295 cells after 48 hrs by sulforhodamine B assay; settings: SF-295, 48 h; in short: as §3
RPMI-8226 = test: Growth inhibition of human RPMI8226 cells after 48 hrs by sulforhodamine B assay; settings: RPMI-8226, 48 h; in short: as §3
SNB-75 = test: Growth inhibition of human SNB75 cells after 48 hrs by sulforhodamine B assay; settings: SNB-75, 48 h; in short: as §2
OVCAR-3 = test: Growth inhibition of human OVCAR-3 cells after 48 hrs by sulforhodamine B assay; settings: OVCAR-3, 48 h; in short: as §3
LOX IMVI = test: Growth inhibition of human LOXIMVI cells after 48 hrs by sulforhodamine B assay; in short: as §3
COLO 205 = test: Growth inhibition of human COLO205 cells after 48 hrs by sulforhodamine B assay; settings: COLO 205, 48 h; in short: as §3
786-0 = test: Growth inhibition of human 786-0 cells after 48 hrs by sulforhodamine B assay; settings: 786-0, 48 h; in short: as §3
CCRF-CEM = test: Growth inhibition of human CCRF-CEM cells after 48 hrs by sulforhodamine B assay; in short: as §3
TK-10 = test: Growth inhibition of human TK10 cells after 48 hrs by sulforhodamine B assay; settings: TK-10, 48 h; in short: as §2
SF-268 = test: Growth inhibition of human SF268 cells after 48 hrs by sulforhodamine B assay; settings: SF-268, 48 h; in short: as §3
UO-31 = test: Growth inhibition of human UO31 cells after 48 hrs by sulforhodamine B assay; settings: UO-31, 48 h; in short: as §2
[7] = Cytotoxicity against human breast cancer cells after 48 hrs by sulforhodamine B assay; settings: Cancer cell lines; in short: as §1
HT-29 = test: Growth inhibition of human HT-29 cells after 48 hrs by sulforhodamine B assay; settings: HT-29, 48 h; in short: as §3
M14 = test: Growth inhibition of human M14 cells after 48 hrs by sulforhodamine B assay; settings: M14, 48 h; in short: as §3
OVCAR-4 = test: Growth inhibition of human OVCAR4 cells after 48 hrs by sulforhodamine B assay; settings: OVCAR-4, 48 h; in short: as §3
SK-OV-3 = test: Growth inhibition of human SKOV3 cells after 48 hrs by sulforhodamine B assay; settings: SK-OV-3, 48 h; in short: as §2
HCT-116 = test: Growth inhibition of human HCT116 cells after 48 hrs by sulforhodamine B assay; settings: HCT-116, 48 h; in short: as §3

O=C1CC(=O)N(C(=O)c2nn(-c3ccc(Cl)cc3)cc2O)N1
GI50 [1]: 1600 nM
TGI [1]: 50100 nM
CC50 ([1]; read-out: LC50 (the source's name)): 85200 nM
GI50 (SK-MEL-28): 5260 nM
GI50 (SK-MEL-5): 1920 nM
GI50 (HOP-92): 500 nM
GI50 (A549): 360 nM
GI50 (OVCAR-5): 8080 nM
GI50 (HOP-62): 510 nM
GI50 [2]: 670 nM
GI50 (A498): 110 nM
GI50 (SN12C): 500 nM
GI50 [3]: 330 nM
TGI [3]: 87900 nM
GI50 (BT-549): 370 nM
GI50 [4]: 530 nM
GI50 [5]: 1080 nM
TGI [5]: 84000 nM
GI50 (KM12): 1160 nM
GI50 (MCF7): 1560 nM
GI50 (U-251): 180 nM
GI50 (MDA-MB-468): 720 nM
GI50 (HCC 2998): 4740 nM
GI50 [6]: 850 nM
TGI [6]: 71800 nM
GI50 (ACHN): 580 nM
GI50 (NCI-H23): 490 nM
GI50 (RXF 393): 310 nM
GI50 (SF-539): 370 nM
GI50 (SF-295): 150 nM
GI50 (RPMI-8226): 380 nM
GI50 (SNB-75): 240 nM
GI50 (OVCAR-3): 930 nM
GI50 (LOX IMVI): 1370 nM
GI50 (COLO 205): 940 nM
GI50 (786-0): 3770 nM
GI50 (CCRF-CEM): 420 nM
GI50 (TK-10): 350 nM
GI50 (SF-268): 510 nM
GI50 (UO-31): 550 nM
GI50 [7]: 820 nM
TGI [7]: 79600 nM
GI50 (HT-29): 580 nM
GI50 (M14): 710 nM
GI50 (OVCAR-4): 1520 nM
GI50 (SK-OV-3): 1920 nM
GI50 (HCT-116): 340 nM
